The source made the active and inactive calls. The rule behind the calls is not given here.
Columns and labels:
[1] = biological target: RAF proto-oncogene serine/threonine-protein kinase (Homo sapiens, UniProt P04049); test: Inhibition of RAF1 Lys2 labeling site in human Huh-7 cell lysate at 1 uM by KiNativ Profiling analysis relative to control; assay type: subcellular
[2] = Inhibition of KHS2 Lys1 labeling site in human Huh-7 cells at 1 uM by KiNativ Profiling analysis relative to control; settings: condition cancer
[3] = biological target: Mitogen-activated protein kinase kinase kinase 1 (Homo sapiens) (UniProt Q13233); test: Inhibition of MAP3K1 Lys2 labeling site in human Huh-7 cells at 1 uM by KiNativ Profiling analysis relative to control; assay type: cell-based
[4] = biological target: T1, Serine/threonine-protein kinase 3 (Homo sapiens) (UniProt Q13188); test: Inhibition of MST2 Lys2 labeling site harbouring IHRDIKAGNILLNTEGHAK in human Huh-7 cells at 1 uM by KiNativ Profiling analysis relative to control; assay type: cell-based
T1 sequence (whole entry): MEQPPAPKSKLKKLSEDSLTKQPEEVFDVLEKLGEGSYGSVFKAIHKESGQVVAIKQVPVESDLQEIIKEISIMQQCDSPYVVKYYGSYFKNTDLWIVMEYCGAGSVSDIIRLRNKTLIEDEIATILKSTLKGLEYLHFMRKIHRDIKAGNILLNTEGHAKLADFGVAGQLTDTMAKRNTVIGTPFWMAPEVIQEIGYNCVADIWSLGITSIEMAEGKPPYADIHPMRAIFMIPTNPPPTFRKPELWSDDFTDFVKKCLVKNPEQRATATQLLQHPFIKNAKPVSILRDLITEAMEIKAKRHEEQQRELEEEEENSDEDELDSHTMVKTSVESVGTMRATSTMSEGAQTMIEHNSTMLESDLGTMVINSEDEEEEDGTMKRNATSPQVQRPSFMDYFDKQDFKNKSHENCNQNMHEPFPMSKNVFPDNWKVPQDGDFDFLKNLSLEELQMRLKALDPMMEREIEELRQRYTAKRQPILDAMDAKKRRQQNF

[5] = biological target: Dual specificity mitogen-activated protein kinase kinase 2 (Homo sapiens) (UniProt P36507); test: Inhibition of MEK2 (unknown origin) at 10 uM by Ambit Kinomescan binding assay
[6] = biological target: Serine/threonine-protein kinase PLK1 (Homo sapiens) (UniProt P53350); test: Inhibition of PLK1 (unknown origin) at 10 uM by Ambit Kinomescan binding assay
[7] = biological target: Serine/threonine-protein kinase A-Raf (Homo sapiens) (UniProt P10398); test: Inhibition of ARAF Lys2 labeling site in human A-375 cells at 0.05 uM by KiNativ Profiling analysis relative to control; assay type: cell-based
[8] = biological target: Microtubule-associated serine/threonine-protein kinase 3 (Homo sapiens) (UniProt O60307); test: Inhibition of MAST3 Lys2 labeling site in human A-375 cells at 0.05 uM by KiNativ Profiling analysis relative to control; assay type: cell-based
[9] = biological target: Focal adhesion kinase 1 (Homo sapiens) (UniProt Q05397); test: Inhibition of FAK K1 labeling site in human Huh-7 cells at 10 uM by KiNativ Profiling analysis relative to control; assay type: cell-based
[10] = biological target: STE20-like serine/threonine-protein kinase (Homo sapiens) (UniProt Q9H2G2); test: Inhibition of SLK K2 labeling site harbouring DLKAGNILFTLDGDIK in human Huh-7 cells at 1 uM by KiNativ Profiling analysis relative to control; assay type: cell-based
[11] = biological target: Proto-oncogene tyrosine-protein kinase Src (Homo sapiens, UniProt P12931); test: Inhibition of SRC (unknown origin) at 10 uM by Ambit Kinomescan binding assay relative to control; values are per cent of control
[12] = test system: eIF-2-alpha kinase GCN2 (Homo sapiens), Q9P2K8 [S808G]; test: Inhibition of GCN2 kinase domain 2 S808G mutant (unknown origin) at 1 uM by Ambit Kinomescan binding assay relative to control
[13] = biological target: Ribosomal protein S6 kinase alpha-2 (Homo sapiens) (UniProt Q15349); test: Inhibition of N-terminal RSK3 kinase domain 1 (unknown origin) at 1 uM by Ambit Kinomescan binding assay relative to control
Summary of the method: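 In vitro ATP-site competition binding assay against a panel of over 420 kinases (KinomeScan), with compound tested at 10 or 1 μM.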

[14] = biological target: STE20/SPS1-related proline-alanine-rich protein kinase (Homo sapiens) (UniProt Q9UEW8); test: Inhibition of STK39 (unknown origin) at 1 uM by Ambit Kinomescan binding assay relative to control
[15] = biological target: T2, Inhibitor of nuclear factor kappa-B kinase subunit epsilon (Homo sapiens) (UniProt Q14164); test: Inhibition of IKKe Lys2 labeling site in human A-375 cells at 5 uM by KiNativ Profiling analysis relative to control; assay type: cell-based
T2 sequence (whole entry): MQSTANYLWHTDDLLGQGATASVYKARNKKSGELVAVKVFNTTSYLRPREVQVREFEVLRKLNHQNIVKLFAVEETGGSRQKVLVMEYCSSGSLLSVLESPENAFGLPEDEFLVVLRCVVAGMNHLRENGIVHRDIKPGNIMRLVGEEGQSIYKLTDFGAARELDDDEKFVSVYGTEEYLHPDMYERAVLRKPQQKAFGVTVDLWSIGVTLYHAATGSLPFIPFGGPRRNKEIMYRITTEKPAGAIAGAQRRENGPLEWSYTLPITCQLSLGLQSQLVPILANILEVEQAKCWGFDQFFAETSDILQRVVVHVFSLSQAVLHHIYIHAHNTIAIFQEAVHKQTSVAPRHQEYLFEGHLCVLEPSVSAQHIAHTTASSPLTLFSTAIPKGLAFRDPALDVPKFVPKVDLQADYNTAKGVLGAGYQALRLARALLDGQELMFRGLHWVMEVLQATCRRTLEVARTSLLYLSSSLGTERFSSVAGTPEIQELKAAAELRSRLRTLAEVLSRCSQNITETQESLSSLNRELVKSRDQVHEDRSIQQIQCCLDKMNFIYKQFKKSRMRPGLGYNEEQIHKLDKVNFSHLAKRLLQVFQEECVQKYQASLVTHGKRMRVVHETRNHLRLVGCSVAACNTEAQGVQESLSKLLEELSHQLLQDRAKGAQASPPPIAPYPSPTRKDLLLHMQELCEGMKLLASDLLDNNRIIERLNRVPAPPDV

[16] = biological target: T3, Dual specificity mitogen-activated protein kinase kinase 6 (Homo sapiens) (UniProt P52564); test: Inhibition of MAP2K6 Lys1 labeling site in human A-375 cells at 5 uM by KiNativ Profiling analysis relative to control; assay type: cell-based
T3 sequence (whole entry): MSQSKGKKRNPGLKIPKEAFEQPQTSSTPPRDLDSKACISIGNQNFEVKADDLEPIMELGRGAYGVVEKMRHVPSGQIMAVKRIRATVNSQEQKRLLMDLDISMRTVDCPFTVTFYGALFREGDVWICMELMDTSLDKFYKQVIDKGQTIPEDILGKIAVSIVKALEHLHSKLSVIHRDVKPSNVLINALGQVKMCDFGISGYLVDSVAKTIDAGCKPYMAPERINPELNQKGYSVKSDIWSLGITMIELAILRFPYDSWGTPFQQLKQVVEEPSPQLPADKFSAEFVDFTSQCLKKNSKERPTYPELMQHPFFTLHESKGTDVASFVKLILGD

Sequence of Microtubule-associated serine/threonine-protein kinase 3 (Homo sapiens) (O60307 whole entry): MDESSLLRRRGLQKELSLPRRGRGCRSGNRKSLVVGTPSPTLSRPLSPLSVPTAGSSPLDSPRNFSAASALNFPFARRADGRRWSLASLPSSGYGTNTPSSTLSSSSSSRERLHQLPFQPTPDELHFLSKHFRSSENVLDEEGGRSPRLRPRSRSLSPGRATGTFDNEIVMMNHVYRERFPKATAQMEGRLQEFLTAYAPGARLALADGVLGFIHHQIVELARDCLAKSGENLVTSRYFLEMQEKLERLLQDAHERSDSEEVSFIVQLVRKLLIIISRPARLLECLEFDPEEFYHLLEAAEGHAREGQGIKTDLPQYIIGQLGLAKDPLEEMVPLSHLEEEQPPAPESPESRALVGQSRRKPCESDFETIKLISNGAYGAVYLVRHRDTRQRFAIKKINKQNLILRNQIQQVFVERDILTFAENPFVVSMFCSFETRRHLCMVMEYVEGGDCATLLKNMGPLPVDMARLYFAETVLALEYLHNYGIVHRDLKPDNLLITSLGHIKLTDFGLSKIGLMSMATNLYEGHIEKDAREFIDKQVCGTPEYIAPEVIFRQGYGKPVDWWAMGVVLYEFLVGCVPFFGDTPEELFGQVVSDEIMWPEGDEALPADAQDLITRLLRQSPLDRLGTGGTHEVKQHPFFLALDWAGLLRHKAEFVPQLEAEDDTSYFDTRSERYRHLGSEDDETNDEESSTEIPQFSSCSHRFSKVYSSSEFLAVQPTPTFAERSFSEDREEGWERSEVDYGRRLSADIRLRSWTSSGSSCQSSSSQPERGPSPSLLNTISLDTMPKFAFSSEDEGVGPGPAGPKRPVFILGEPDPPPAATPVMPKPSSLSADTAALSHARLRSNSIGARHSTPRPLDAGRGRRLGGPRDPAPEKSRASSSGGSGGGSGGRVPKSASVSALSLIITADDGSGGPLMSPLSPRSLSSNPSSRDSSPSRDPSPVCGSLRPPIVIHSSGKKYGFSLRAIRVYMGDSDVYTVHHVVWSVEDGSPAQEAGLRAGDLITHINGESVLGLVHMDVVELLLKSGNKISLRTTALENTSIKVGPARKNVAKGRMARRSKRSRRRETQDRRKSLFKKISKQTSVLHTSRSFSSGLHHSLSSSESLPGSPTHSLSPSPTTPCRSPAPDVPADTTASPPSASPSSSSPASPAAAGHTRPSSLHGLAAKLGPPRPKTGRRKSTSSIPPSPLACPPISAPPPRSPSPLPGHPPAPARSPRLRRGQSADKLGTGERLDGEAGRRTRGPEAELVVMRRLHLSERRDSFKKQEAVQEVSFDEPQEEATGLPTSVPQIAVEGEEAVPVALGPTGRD
Sequence of Proto-oncogene tyrosine-protein kinase Src (P12931 2-536 limits assumed): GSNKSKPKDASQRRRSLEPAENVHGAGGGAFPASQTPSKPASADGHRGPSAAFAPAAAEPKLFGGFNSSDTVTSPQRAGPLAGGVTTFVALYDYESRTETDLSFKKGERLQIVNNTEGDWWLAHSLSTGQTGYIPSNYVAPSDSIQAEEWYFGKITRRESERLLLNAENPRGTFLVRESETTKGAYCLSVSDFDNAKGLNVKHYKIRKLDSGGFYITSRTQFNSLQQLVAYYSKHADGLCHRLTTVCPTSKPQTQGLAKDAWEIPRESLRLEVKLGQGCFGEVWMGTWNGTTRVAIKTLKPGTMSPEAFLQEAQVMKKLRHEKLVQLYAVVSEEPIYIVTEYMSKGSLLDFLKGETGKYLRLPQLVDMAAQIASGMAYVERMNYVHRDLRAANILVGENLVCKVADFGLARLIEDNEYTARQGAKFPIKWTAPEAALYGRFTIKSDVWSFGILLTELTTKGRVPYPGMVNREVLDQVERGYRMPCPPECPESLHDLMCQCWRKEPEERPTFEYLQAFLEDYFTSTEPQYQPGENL
Sequence of Ribosomal protein S6 kinase alpha-2 (Homo sapiens) (Q15349 whole entry, the tested form may be a part): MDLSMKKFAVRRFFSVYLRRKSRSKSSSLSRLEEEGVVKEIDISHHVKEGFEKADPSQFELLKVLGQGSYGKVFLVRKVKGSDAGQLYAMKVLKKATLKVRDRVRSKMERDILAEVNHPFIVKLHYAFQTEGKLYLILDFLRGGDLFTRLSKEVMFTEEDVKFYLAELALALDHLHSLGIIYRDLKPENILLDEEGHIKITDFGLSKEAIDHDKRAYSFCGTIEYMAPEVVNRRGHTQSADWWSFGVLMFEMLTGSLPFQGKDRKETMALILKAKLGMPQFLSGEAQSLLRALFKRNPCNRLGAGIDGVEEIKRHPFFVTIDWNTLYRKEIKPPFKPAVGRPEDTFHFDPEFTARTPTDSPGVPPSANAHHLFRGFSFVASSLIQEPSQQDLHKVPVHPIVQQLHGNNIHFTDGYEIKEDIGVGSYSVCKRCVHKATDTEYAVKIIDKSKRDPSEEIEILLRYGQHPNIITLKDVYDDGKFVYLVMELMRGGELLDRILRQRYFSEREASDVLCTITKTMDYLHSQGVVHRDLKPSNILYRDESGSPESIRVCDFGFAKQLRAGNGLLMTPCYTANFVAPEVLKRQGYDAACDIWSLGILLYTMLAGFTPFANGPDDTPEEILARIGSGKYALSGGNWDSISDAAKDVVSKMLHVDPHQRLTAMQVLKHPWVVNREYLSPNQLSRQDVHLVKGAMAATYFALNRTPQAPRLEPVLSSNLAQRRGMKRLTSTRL
Sequence of eIF-2-alpha kinase GCN2 (Homo sapiens), Q9P2K8 [S808G] (Q9P2K8 whole entry S808G, the tested form may be a part): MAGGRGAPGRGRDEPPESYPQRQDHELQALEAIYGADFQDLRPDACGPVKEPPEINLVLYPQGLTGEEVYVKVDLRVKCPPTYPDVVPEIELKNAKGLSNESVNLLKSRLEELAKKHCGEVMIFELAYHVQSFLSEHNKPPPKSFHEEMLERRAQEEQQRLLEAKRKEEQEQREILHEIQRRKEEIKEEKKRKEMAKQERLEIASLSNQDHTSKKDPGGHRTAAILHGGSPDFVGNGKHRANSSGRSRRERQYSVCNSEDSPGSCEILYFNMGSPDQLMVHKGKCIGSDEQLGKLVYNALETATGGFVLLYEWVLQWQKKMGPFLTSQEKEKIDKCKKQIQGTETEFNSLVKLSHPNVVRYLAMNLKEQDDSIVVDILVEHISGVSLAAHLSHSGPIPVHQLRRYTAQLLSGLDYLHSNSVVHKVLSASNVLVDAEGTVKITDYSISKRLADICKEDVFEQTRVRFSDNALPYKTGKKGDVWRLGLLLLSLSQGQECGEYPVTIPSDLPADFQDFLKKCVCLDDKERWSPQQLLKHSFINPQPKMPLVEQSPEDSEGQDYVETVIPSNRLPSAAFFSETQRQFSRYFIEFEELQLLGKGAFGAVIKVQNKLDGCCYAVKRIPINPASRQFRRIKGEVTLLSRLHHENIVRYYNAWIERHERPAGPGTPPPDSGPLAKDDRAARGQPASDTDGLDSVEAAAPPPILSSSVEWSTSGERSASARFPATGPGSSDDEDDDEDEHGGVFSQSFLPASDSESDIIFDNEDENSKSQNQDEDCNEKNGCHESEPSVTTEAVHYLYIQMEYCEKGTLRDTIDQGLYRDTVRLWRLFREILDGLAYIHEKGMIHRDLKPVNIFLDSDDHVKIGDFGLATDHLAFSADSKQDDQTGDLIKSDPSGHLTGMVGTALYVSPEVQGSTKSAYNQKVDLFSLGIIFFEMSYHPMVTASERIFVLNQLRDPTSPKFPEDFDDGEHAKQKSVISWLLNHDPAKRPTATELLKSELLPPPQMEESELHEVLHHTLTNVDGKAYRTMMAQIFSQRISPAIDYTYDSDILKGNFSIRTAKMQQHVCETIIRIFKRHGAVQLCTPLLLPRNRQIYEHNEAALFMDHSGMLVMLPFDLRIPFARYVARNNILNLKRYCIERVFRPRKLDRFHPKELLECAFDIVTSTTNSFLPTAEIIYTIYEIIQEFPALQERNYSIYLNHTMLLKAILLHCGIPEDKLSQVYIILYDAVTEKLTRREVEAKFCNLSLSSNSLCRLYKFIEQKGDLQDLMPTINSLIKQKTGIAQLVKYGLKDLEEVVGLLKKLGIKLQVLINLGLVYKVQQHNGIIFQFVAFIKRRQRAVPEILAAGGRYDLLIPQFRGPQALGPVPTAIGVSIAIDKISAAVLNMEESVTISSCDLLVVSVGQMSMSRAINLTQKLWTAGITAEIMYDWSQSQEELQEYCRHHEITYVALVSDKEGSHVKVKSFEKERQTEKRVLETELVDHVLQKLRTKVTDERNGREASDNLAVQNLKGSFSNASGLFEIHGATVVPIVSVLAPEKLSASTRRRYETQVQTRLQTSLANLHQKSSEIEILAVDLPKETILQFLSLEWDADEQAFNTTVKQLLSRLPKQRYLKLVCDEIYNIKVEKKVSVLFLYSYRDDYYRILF
Sequence of Serine/threonine-protein kinase A-Raf (Homo sapiens) (P10398 whole entry): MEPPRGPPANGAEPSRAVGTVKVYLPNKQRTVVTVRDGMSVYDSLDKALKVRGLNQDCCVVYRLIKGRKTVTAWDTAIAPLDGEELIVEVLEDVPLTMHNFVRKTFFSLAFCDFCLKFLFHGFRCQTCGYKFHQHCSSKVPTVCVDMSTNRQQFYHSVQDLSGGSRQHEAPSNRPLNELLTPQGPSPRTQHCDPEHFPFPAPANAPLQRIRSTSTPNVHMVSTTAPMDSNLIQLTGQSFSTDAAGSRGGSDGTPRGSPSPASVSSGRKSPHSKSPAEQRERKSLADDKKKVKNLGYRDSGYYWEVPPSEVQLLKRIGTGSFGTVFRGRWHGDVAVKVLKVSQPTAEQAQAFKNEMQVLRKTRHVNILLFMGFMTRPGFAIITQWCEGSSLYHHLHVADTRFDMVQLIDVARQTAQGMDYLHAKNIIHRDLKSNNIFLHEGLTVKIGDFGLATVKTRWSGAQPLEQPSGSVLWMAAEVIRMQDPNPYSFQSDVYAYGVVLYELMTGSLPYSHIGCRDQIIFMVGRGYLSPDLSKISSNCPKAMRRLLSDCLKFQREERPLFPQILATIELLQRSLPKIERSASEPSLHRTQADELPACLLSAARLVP

Work on `CNc1cc(Oc2cc(C(=O)Nc3cc(N4CCN(C)CC4)cc(C(F)(F)F)c3)ccc2C)ncn1` yielded an inhibition [1] of 23.2%, an inhibition at 1 µM [2] of 5.3% and an inhibition [3] of 27%. The inhibition [4] was -0.8%.
For `CCN1CCN(Cc2ccc(NC(=O)c3ccc(C)c(Oc4ccnc5[nH]ccc45)c3)cc2C(F)(F)F)CC1`, the inhibition [5] was “inactive”, the inhibition [6] was “inactive” and the inhibition [7] was 39.3%. For the same compound, the inhibition [8] was -3.3%, the inhibition [9] was 13% and the inhibition [10] was 66.5%. For the same compound, the residual activity [11] was 0.2%.
For `CCN1CCN(Cc2ccc(NC(=O)c3ccc(C)c(/C=C/c4cnc5[nH]ccc5c4OC)c3)cc2C(F)(F)F)CC1`, the inhibition [12] was 11%, the inhibition [13] was 68% and the inhibition [14] was 70%. The inhibition [15] was 37.6% and the inhibition [16] was -0.7%.

Source: ChEMBL document CHEMBL5696442, “Discovery of type II inhibitors of TGFβ-activated kinase 1 (TAK1) and mitogen-activated protein kinase kinase kinase kinase 2 (MAP4K2)” (J Med Chem, 2015)
